Test results from ChEMBL document CHEMBL1221191, “Inhibitors of Polo-like kinase reveal roles in spindle-pole maintenance” (Nat Chem Biol, 2006).
Activity calls are given as the source filed them. The rule behind the calls is not given here.

What was measured:
[1] = biological target: Serine/threonine-protein kinase PLK1 (Homo sapiens, UniProt P53350)
S2 [2] = assay: Antimitotic activity against Drosophila melanogaster S2 cells assessed as nucleated microtubule at 20 nM in presence of high speed cytoplasmic supernatant; type: functional, cell-based
In short: (§1)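 Centrosomes partially purified from Drosophila embryos, some stripped with 1 M KI. Compound (10 or 20 nM; 0.1% DMSO carrier) incubated 20 min at 25 °C with centrosomes or with high-speed embryonic cytoplasmic supernatant, then microtubule nucleation assayed with rhodamine-labelled tubulin. Staining for γ-tubulin, MPM2 epitope, Asp and centrosomin. MPM2 also checked by western blot of treated supernatant.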

S2 [3] = assay: Antimitotic activity against Drosophila melanogaster S2 cells assessed as loss of gamma-tubulin at 20 nM by immunostaining; type: functional, cell-based
In short: as §1

S2 [4] = assay: Antimitotic activity against Drosophila melanogaster S2 cells assessed as loss of MPM2 epitope from centrosome at 20 nM by immunostaining; type: functional, cell-based
In short: as §1

S2 [5] = assay: Inhibition of […]-mediated gamma-TuRc recruitment in Drosophila melanogaster S2 cells at 20 nM in presence of high-speed supernatant of syncytial embryo cytoplasam; type: cell-based
In short: as §1

Drosophila melanogaster = assay: Inhibition of […]-mediated Asp protein recruitment in Drosophila melanogaster S2 at 20 nM in presence of high-speed supernatant of syncytial embryo cytoplasam
In short: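 Centrosomes partially purified from D. melanogaster embryos were salt-stripped with 1 M KI. They were then incubated with rhodamine-labeled tubulin and high-speed embryonic cytoplasmic supernatant. The supernatant was pretreated with compound (20 nM) or 0.1% DMSO for 20 min at 25 °C. Preparations were immunostained for centrosomin, γ-tubulin, Asp and the MPM2 phosphoepitope, and microtubule nucleation was scored.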

S2 [6] = assay: Antimitotic activity against Drosophila melanogaster S2 cells cytosolic extract assessed as loss of MPM2 epitope; type: functional, cell-based
In short: as §1

[7] = biological target: Cyclin-dependent kinase 2/cyclin E1 (Homo sapiens, UniProt P24941); assay: Inhibition of CDK2/Cyclin E; type: protein-complex assay
[8] = biological target: Cyclin-dependent kinase 2/cyclin A (Homo sapiens, UniProt P24941); assay: Inhibition of CDK2/Cyclin A; type: protein-complex assay
[9] = biological target: Cyclin-dependent kinase 1/cyclin B1 (Homo sapiens, UniProt P06493); assay: Inhibition of CDK1/Cyclin B; type: protein-complex assay
[10] = biological target: Cyclin-dependent kinase 4/cyclin D1 (Homo sapiens, UniProt P11802); assay: Inhibition of CDK4/Cyclin D1; type: protein-complex assay
Chain of Cyclin-dependent kinase 4/cyclin D1 (P11802 whole entry): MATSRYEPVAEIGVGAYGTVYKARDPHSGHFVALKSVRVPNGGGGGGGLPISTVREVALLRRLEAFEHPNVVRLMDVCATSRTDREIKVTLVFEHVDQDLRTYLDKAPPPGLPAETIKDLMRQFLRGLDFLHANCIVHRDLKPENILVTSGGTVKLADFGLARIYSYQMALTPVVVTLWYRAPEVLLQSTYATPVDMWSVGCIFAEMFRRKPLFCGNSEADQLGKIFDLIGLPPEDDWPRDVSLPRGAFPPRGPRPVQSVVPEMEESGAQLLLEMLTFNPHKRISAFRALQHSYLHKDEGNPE
Chain of Cyclin-dependent kinase 4/cyclin D1 (P24385 whole entry, further chain): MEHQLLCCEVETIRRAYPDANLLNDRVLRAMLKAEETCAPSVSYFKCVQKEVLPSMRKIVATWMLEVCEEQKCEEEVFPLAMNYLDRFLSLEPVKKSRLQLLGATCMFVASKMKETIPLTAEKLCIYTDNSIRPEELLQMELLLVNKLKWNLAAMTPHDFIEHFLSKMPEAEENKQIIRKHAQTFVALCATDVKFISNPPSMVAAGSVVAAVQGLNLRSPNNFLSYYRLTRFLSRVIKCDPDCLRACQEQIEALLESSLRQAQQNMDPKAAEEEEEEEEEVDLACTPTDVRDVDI

[11] = biological target: Cyclin-dependent kinase 7/ cyclin H (Homo sapiens, UniProt P50613); assay: Inhibition of CDK7/Cyclin H; type: protein-complex assay
Chain of Cyclin-dependent kinase 7/ cyclin H (P51946 whole entry): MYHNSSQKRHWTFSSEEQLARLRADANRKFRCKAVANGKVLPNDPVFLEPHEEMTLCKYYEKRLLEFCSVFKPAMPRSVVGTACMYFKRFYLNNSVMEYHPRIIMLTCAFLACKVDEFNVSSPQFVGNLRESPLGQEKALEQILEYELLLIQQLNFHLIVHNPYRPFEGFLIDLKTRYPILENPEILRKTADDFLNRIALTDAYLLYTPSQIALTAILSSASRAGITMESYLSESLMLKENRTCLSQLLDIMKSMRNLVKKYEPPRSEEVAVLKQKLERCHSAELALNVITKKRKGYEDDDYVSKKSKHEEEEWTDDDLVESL
Chain of Cyclin-dependent kinase 7/ cyclin H (P50613 whole entry): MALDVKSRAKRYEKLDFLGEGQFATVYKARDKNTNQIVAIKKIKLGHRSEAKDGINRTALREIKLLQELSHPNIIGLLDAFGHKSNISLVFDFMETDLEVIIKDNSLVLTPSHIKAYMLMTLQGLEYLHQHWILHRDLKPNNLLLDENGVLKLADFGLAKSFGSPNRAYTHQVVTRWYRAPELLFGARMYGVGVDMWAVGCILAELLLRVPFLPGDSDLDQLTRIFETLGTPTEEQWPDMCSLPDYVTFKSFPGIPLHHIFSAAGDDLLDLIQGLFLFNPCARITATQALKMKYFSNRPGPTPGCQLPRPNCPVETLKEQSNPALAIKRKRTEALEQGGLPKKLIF

CDK9/cyclin T1 = CDK9/cyclin T1 (Homo sapiens, UniProt P50750); assay: Inhibition of CDK9/Cyclin T; type: protein-complex assay
Chain of CDK9/cyclin T1 (O60563 whole entry): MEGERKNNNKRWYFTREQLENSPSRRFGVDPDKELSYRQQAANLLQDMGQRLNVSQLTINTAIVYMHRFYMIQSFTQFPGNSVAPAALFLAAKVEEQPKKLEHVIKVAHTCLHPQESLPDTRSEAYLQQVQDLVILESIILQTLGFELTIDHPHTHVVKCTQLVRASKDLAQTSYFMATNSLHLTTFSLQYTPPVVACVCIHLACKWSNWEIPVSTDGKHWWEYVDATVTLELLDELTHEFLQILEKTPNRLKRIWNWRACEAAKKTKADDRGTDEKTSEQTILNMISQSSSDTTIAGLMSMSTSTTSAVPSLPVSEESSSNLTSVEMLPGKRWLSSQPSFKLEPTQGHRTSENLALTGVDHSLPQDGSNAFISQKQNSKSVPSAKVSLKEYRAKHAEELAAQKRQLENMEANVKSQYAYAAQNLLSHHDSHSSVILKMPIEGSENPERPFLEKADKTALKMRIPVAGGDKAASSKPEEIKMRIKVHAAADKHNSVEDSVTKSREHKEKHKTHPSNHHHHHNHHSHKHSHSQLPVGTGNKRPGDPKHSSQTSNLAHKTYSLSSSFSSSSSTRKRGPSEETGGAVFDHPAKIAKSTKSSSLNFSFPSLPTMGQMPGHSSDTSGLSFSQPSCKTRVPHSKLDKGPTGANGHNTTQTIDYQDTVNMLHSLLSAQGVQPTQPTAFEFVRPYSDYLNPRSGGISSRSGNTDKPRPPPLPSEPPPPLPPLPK
Chain of CDK9/cyclin T1 (P50750 whole entry): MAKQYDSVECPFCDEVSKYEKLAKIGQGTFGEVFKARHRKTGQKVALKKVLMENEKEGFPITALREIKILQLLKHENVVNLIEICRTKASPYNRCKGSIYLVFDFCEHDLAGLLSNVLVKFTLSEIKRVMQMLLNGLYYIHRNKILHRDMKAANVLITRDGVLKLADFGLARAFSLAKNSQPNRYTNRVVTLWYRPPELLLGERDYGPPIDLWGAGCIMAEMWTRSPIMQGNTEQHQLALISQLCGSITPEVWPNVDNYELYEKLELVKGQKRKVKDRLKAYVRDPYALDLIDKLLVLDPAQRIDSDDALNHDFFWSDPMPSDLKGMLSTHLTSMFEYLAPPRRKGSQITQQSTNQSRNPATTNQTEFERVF

[12] = Inhibition of CK2
[13] = Inhibition of CamK2
[14] = Inhibition of MAPK/ERK
[15] = biological target: Protein kinase C alpha type (Homo sapiens, UniProt P17252); assay: Inhibition of PKCalpha
[16] = biological target: RAC-alpha serine/threonine-protein kinase (Homo sapiens, UniProt P31749); assay: Inhibition of Akt
Chain of RAC-alpha serine/threonine-protein kinase (P31749 whole entry): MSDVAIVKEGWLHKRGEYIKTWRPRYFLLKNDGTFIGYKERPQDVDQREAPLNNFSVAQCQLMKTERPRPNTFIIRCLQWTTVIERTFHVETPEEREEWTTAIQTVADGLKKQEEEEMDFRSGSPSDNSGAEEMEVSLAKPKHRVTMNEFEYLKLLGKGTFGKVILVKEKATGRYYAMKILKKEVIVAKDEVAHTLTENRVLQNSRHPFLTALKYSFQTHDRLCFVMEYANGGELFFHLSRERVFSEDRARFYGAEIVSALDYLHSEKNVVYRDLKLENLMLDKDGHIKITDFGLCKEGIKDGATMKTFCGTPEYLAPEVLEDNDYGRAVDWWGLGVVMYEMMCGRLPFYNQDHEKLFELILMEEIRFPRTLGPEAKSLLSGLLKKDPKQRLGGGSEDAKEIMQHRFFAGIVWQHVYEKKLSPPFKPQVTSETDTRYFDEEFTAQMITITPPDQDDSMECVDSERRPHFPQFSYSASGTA

[17] = biological target: Tyrosine-protein kinase ABL1 (Homo sapiens, UniProt P00519); assay: Inhibition of Abl
[18] = biological target: Glycogen synthase kinase-3 alpha (Homo sapiens, UniProt P49840); assay: Inhibition of GSK3alpha
Aurora kinase A = Aurora kinase A (Homo sapiens, UniProt O14965); assay: Inhibition of Aurora A
Chain of Aurora kinase A (O14965 whole entry): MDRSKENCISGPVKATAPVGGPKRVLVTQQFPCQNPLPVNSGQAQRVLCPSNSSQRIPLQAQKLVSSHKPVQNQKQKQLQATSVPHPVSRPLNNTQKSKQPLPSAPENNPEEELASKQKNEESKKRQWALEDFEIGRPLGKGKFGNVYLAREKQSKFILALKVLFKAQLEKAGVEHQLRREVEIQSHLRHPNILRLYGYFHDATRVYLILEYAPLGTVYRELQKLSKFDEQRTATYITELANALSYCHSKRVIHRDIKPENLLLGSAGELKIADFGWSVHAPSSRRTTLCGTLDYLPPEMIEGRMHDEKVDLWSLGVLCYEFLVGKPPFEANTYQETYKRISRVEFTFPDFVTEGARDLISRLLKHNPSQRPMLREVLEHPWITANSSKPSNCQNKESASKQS

[19] = Inhibition of PKA
[20] = Inhibition of P70S6K
[21] = biological target: Mitogen-activated protein kinase 11 (Homo sapiens, UniProt Q15759); assay: Inhibition of SAPK2
Chain of Mitogen-activated protein kinase 11 (Q15759 whole entry): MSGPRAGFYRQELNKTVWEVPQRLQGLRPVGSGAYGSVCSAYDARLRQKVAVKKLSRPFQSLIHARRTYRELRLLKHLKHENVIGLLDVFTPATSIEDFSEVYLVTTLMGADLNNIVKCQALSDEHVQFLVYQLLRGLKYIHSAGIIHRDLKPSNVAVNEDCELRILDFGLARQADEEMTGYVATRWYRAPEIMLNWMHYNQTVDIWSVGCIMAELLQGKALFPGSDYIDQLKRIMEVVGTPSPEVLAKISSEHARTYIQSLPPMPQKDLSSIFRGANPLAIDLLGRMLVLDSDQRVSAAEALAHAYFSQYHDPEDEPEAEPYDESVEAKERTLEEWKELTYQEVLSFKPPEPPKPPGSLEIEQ

A549 = assay: Cytotoxicity against human A549 cells assessed as mitotic progression after 72 hrs by MTT assay; type: functional, cell-based; details: A549, 72 h
HeLa [22] = assay: Cytotoxicity against human HeLa cells assessed as mitotic progression after 72 hrs by MTT assay; type: functional, cell-based
HT-29 = assay: Cytotoxicity against human HT-29 cells assessed as mitotic progression after 72 hrs by MTT assay; type: functional, cell-based; details: HT-29, 72 h
HeLa [23] = assay: Antitumor activity against human HeLa cells assessed as shortened mitotic spindles at 10 uM after 24 hrs by immunostaining relative to control; type: functional, cell-based
In short: (§2)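 HeLa cells treated 24 h with 10 or 25 μM compound or 0.1% DMSO, then fixed and stained for α-tubulin, γ-tubulin and DNA. Spindle length taken as pole-to-pole distance. Microtubule density judged from the immunostained spindles.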

HeLa [24] = assay: Antitumor activity against human HeLa cells assessed as shortened mitotic spindles at 25 uM after 24 hrs by immunostaining relative to control; type: functional, cell-based
In short: as §2

HeLa [25] = assay: Antitumor activity against human HeLa cells assessed as change in kinetochore microtubules density at 25 uM after 24 hrs by immunostaining relative to control; type: functional, cell-based
In short: as §2

[26] = Antimitotic activity against Drosophila melanogaster S2 cells assessed as bipolar spindles at 10 uM after 24 hrs by immunostaining relative to control; type: functional
In short: (§3)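 Drosophila S2 cells exposed to 10 μM (24 h, fixed) or 25 μM (added at time 0 to cells already in mitosis) of compound, with 0.1% DMSO control. Fixed cells immunostained for α-tubulin, γ-tubulin and DNA. Live cells expressing GFP-tubulin filmed by spinning-disk confocal time-lapse at 25 ± 1 °C to follow spindle behaviour.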

[27] = biological target: Aurora kinase B (Drosophila melanogaster) (UniProt Q9VKN7); assay: Inhibition of Aurora B kinase in Drosophila melanogaster assessed as histone H3 phosphorylation at Ser10
S2 [28] = assay: Antimitotic activity against Drosophila melanogaster S2 cells assessed as collapsed spindles at 25 uM; type: functional, cell-based
In short: as §3

S2 [29] = assay: Antimitotic activity against Drosophila melanogaster S2 cells expressing GFP-tubulin assessed as abnormal spindles at 25 uM; type: functional, cell-based
In short: as §3

S2 [30] = assay: Antimitotic activity against Drosophila melanogaster S2 cells assessed as nucleated microtubule at 10 nM; type: functional, cell-based
In short: as §1

S2 [31] = assay: Antimitotic activity against Drosophila melanogaster S2 cells assessed as nucleated microtubule at 20 nM; type: functional, cell-based
In short: as §1

S2 [32] = assay: Inhibition of Plk1 in Drosophila melanogaster S2 cells at 20 nM; type: cell-based
[33] = biological target: Tyrosine-protein kinase CSK (Homo sapiens) (UniProt P41240); assay: Inhibition of CSK at 100 uM
[34] = biological target: Insulin receptor (Homo sapiens) (UniProt P06213); assay: Residual activity of IR at 100 uM relative to control
[35] = biological target: Tyrosine-protein kinase Yes (Homo sapiens) (UniProt P07947); assay: Residual activity of Yes at 100 uM relative to control
[36] = biological target: Serine/threonine-protein kinase Chk1 (Homo sapiens) (UniProt O14757); assay: Residual activity of Chk1 at 100 uM relative to control
[37] = biological target: Serine/threonine-protein kinase Chk2 (Homo sapiens) (UniProt O96017); assay: Residual activity of Chk2 at 100 uM relative to control
[38] = biological target: Dual specificity mitogen-activated protein kinase kinase 1 (Homo sapiens) (UniProt Q02750); assay: Residual activity of MEK1 at 100 uM relative to control
[39] = biological target: Dual specificity mitogen-activated protein kinase kinase 6 (Homo sapiens) (UniProt P52564); assay: Residual activity of MKK6 at 100 uM relative to control
[40] = biological target: Ribosomal protein S6 kinase alpha-5 (Homo sapiens) (UniProt O75582); assay: Residual activity of MSK1 at 100 uM relative to control
[41] = biological target: Ribosomal protein S6 kinase alpha-3 (Homo sapiens) (UniProt P51812); assay: Residual activity of Rsk2 at 100 uM relative to control
[42] = biological target: RAF proto-oncogene serine/threonine-protein kinase (Homo sapiens) (UniProt P04049); assay: Residual activity of c-RAF at 100 uM relative to control
[43] = biological target: Fibroblast growth factor receptor 3 (Homo sapiens) (UniProt P22607); assay: Residual activity of FGFR3 at 100 uM relative to control
[44] = biological target: Mitogen-activated protein kinase 12 (Homo sapiens) (UniProt P53778); assay: Residual activity of SAPK3 at 100 uM relative to control
[45] = biological target: Cyclin-dependent kinase 2/cyclin E1 (Homo sapiens) (UniProt P24864+P24941); assay: Residual activity of CDK2/E at 100 uM relative to control
[46] = biological target: Insulin-like growth factor 1 receptor (Homo sapiens) (UniProt P08069); assay: Residual activity of IGF-1R at 100 uM relative to control
[47] = Residual activity of SAPK2b at 100 uM relative to control
[48] = biological target: Inhibitor of nuclear factor kappa-B kinase subunit alpha (Homo sapiens) (UniProt O15111); assay: Residual activity of IKKalpha at 100 uM relative to control
[49] = biological target: Protein kinase C gamma type (Homo sapiens) (UniProt P05129); assay: Residual activity of PKCgamma at 100 uM relative to control
[50] = biological target: Protein kinase C beta type (Homo sapiens) (UniProt P05771); assay: Residual activity of PKCbeta2 at 100 uM relative to control
[51] = biological target: MAP kinase-activated protein kinase 2 (Homo sapiens) (UniProt P49137); assay: Residual activity of MAPKAP-K2 at 100 uM relative to control
[52] = biological target: Mitogen-activated protein kinase 9 (Homo sapiens) (UniProt P45984); assay: Residual activity of JNK2alpha2 at 100 uM relative to control
[53] = biological target: Platelet-derived growth factor receptor alpha (Homo sapiens) (UniProt P16234); assay: Residual activity of PDGFRalpha at 100 uM relative to control
[54] = biological target: Tyrosine-protein kinase CSK (Homo sapiens) (UniProt P41240); assay: Inhibition of CSK at 100 uM relative to control; values are per cent of control

Chain of Serine/threonine-protein kinase PLK1 (P53350 whole entry): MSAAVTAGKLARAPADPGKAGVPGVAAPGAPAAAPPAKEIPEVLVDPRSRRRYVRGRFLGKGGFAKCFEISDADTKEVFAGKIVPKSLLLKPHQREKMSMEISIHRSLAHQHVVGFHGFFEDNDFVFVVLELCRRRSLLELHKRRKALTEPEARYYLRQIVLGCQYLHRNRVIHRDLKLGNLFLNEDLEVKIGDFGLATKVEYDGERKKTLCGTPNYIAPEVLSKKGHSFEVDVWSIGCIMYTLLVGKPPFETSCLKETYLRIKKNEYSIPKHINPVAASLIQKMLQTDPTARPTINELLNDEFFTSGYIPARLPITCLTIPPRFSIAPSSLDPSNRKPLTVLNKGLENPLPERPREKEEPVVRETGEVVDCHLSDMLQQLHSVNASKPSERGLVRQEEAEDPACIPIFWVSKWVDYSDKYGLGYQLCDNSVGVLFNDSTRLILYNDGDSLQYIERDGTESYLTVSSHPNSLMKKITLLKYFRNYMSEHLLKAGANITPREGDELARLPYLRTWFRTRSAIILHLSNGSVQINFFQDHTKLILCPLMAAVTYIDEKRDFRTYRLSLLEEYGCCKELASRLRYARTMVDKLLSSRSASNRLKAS

Compound `Cc1nc(N)sc1-c1ccnc(Nc2ccc(O)cc2)n1` has an IC50 [1] of 25 µM.

In the case of `Cc1nc(C)c(-c2ccnc(Nc3ccc(O)cc3)n2)s1`, the IC50 [1] is reported as 5 µM.

Compound `CNc1nc(C)c(-c2ccnc(Nc3ccc(O)cc3)n2)s1` has an IC50 [1] of 10 µM.

In the case of `NC(=O)c1sc2c([N+](=O)[O-])cc(SC(F)(F)F)cc2[n+]1[O-]` [CYCLAPOLIN 1], the Activity (S2 [2]) is reported as “inactive”, the Activity (S2 [3]) is reported as “Active” and the Activity (S2 [4]) is reported as “Active”. The inhibition (S2 [5]) was “inactive”, the inhibition (Drosophila melanogaster) was “inactive” and the Activity (S2 [6]) was “Active”. The IC50 [7] was greater than 100 µM, the IC50 [8] was greater than 100 µM and the IC50 [9] was greater than 100 µM. The IC50 [10] was greater than 100 µM, the IC50 [11] was greater than 100 µM and the IC50 (CDK9/cyclin T1) was greater than 100 µM. The IC50 [12] was greater than 100 µM, the IC50 [13] was greater than 100 µM and the IC50 [14] was greater than 100 µM. The IC50 [15] was greater than 100 µM, the IC50 [16] was greater than 100 µM and the IC50 [17] was greater than 100 µM. For the same compound, the IC50 [18] was greater than 100 µM, the IC50 (Aurora kinase A) was greater than 100 µM and the IC50 [19] was greater than 100 µM. For the same compound, the IC50 [20] was greater than 100 µM, the IC50 [21] was greater than 100 µM and the IC50 (A549) was 14 µM. For the same compound, the IC50 (HeLa [22]) was 14 µM, the IC50 (HT-29) was 2.8 µM and the Activity (HeLa [23]) was “Active”. The Activity (HeLa [24]) was “Active”, the Activity (HeLa [25]) was “Active” and the Activity [26] was 80%. The inhibition [27] was “inactive”, the Activity (S2 [28]) was “Active” and the Activity (S2 [29]) was “Active”. For the same compound, the Activity (S2 [30]) was “inactive”, the Activity (S2 [31]) was “Active” and the inhibition (S2 [32]) was “Active”.

`NC(=O)c1sc2c([N+](=O)[O-])cc(C(F)(F)F)cc2[n+]1[O-]` [CYCLAPOLIN 9] gave an IC50 [7] greater than 100 µM, an IC50 [8] greater than 100 µM and an IC50 [9] greater than 100 µM. It also gave an IC50 [10] greater than 100 µM, an IC50 [11] greater than 100 µM and an IC50 (CDK9/cyclin T1) greater than 100 µM. It also gave an IC50 [12] greater than 100 µM, an IC50 [13] greater than 100 µM and an IC50 [14] greater than 100 µM. For the same compound, the IC50 [15] was greater than 100 µM, the IC50 [16] was greater than 100 µM and the IC50 [17] was greater than 100 µM. The IC50 [18] was greater than 100 µM, the IC50 (Aurora kinase A) was greater than 100 µM and the IC50 [19] was greater than 100 µM. The IC50 [20] was greater than 100 µM, the IC50 [21] was greater than 100 µM and the IC50 (A549) was 24.8 µM. The IC50 (HeLa [22]) was 6.6 µM, the IC50 (HT-29) was 7.7 µM and the inhibition [33] was less than 50%. It also gave a residual activity [34] of 107%, a residual activity [35] of 108% and a residual activity [36] of 111%. The residual activity [37] was 97%, the residual activity [38] was 96% and the residual activity [39] was 88%. It also gave a residual activity [40] of 106%, a residual activity [41] of 105% and a residual activity [42] of 108%. For the same compound, the residual activity [43] was 83%, the residual activity [44] was 120% and the residual activity [45] was 88%. The residual activity [46] was 98%, the residual activity [47] was 94% and the residual activity [48] was 115%. For the same compound, the residual activity [49] was 117%, the residual activity [50] was 82% and the residual activity [51] was 96%. For the same compound, the residual activity [52] was 106%, the residual activity [53] was 108% and the residual activity [54] was 45%.

In the case of `NNC(=O)c1sc2c([N+](=O)[O-])cc(C(F)(F)F)cc2[n+]1[O-]` [CYCLAPOLIN 10], the IC50 (A549) is reported as 72.1 µM, the IC50 (HeLa [22]) is reported as 53.6 µM and the IC50 (HT-29) is reported as 50.5 µM.
